Experimental data from different studies.
Each line is one published result; the experiments were not run side by side.

Oc1c(Br)cc(Cl)c2cccnc12 has a Vd/F of 39.9 L/kg (Sprague-Dawley rat, plasma; oral, 20 mg/kg).
CN1CCN(c2nc(-c3ccccn3)nc3ccccc23)CC1 gave a microsomal CLint of 19 µL/min/mg (metabolic stability; mouse, liver microsomes).
For O=C(Nc1cccc(-c2ncco2)c1)c1cc([N+](=O)[O-])c(F)cc1F, the scaled CLint was 2200 mL/min/kg (metabolic stability; CD-1 mouse, liver microsomes; 1 µM, 1 h, pH 7.4).
With COC[C@@H](Cc1ccc(OC)c(OC)c1)[C@@H](COC)Cc1ccc(OC)c(OC)c1 the CC50 was 5 mM (Huh7.5; cell growth or viability, MTT).
O=C(Nc1cncc(-c2nc3ccccc3o2)c1)c1cc([N+](=O)[O-])c(N2CCNCC2)cc1Cl gave a scaled CLint of 10 mL/min/kg (metabolic stability; CD-1 mouse, liver microsomes; 1 µM, 1 h, pH 7.4).
For NC(=O)c1cnc2[nH]ccc2c1N[C@@H]1[C@@H]2CC3C[C@H]1C[C@@](O)(C3)C2, the inhibition was less than 50% (ATP-binding cassette sub-family C member 4 (ABCC4, Homo sapiens, UniProt O15439); transporter uptake, inhibitor, radiometric; Sf9; 100 µM, 5 min, pH 7, cell membranes).
The IC50 of CCn1cnc2c(=O)[nH]c(N)nc21.NCCNCCN.[Pt+2] is reported as greater than 0.1 mM (CCRF-CEM; cell growth or viability, WST-1).
The microsomal CLint of Fc1ccc(Nc2nc(-c3ccccn3)nc3ccccc23)cc1 is reported as 138 µL/min/mg (metabolic stability; mouse, liver microsomes).
COc1ccc(CC(CC(=O)O)C(=O)O)cc1OC (stereo not drawn) has a CC50 of greater than 5 mM (Huh7.5; cell growth or viability, MTT).
